Source: PubChem
E-sel inducer: E-selectin induction in HUVECs, primary screen, imaging, HUVEC, immunofluorescence imaging, single point; P16581; normalized: neutral wells 0, TNF-alpha wells 100; activation, % at 7.58 µM; 260,000 tested, 0.37% active; AID 686992, 2013;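 active = mean E-selectin-positive cell signal at least 10% of the positive control, reached in at least 60% of replicates, without over 20% cell loss; inconclusive = no rule given, readout overlaps actives, possibly toxicity-flagged; inactive = the rest, including those meeting only one limit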
Target sequence (P16581 whole entry, looked up): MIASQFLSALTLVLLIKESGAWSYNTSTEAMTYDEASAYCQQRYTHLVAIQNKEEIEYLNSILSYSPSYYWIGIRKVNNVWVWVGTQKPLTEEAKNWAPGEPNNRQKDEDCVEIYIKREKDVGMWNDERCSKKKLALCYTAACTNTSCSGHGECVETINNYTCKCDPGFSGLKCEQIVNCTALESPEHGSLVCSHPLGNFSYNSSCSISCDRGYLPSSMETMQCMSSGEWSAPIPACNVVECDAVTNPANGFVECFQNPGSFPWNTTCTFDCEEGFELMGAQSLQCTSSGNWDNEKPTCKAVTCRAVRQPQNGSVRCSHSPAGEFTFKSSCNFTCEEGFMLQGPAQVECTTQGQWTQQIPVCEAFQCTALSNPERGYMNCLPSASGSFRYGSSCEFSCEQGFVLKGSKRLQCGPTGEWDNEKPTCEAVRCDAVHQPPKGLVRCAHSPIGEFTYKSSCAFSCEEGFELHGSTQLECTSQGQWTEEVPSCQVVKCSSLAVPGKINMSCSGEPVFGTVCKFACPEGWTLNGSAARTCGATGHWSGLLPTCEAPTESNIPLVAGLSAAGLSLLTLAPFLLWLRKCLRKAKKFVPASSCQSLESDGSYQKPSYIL
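Material: HUVEC primary endothelial cells; Amount: 3,000 cells per well; Dosing: single concentration; Medium: EGM-2 growth medium on 0.1% gelatin-coated wells; Read-out basis: percent E-selectin-positive cells; Signal: immunofluorescence imaging; Control set: TNF-alpha, DMSO.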
DENV2 CPE: inhibitors of DENV2 cytopathic effect, primary screen, cell-based, plate reader, single concentration | DENV2-infected cells, cytopathic effect rescue | CPE inhibition, % at 9.99 µM | 350,000 tested, 1.7% active; in the data active = CPE inhibition above about 20%, passing the limit was not always enough; inconclusive = no clear call, values can overlap the other calls; tested in BHK-21 cells;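 note: 0% = median of neutral control wells and 100% = median of positive control wells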
ERAP1 inh: human ERAP1 aminopeptidase inhibitors, primary screen, biochemical, single point, plate reader | Endoplasmic reticulum aminopeptidase 1 (Homo sapiens), Q9NZ08 | recombinant ERAP1, Leu-AMC fluorescence, 60 min | AID 652197, 2013 | 340,000 tested, 0.15% active | inhibition, % at 10.7 µM;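 active = mean replicate inhibition of at least 30%, or all replicates individually reaching that 30% level; inactive = mean below 30% and not every replicate reaching it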;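 note: 0% = neutral control wells and 100% = L-leucinethiol positive control wells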
SIRT5 inh: SIRT5 desuccinylase inhibitors, primary screen, biochemical, fluorescence imaging, single point, set 5 | Purified SirT5, succinyl-peptide AMC, trypsin-coupled fluorescence | inhibition, % at 15 µM | 330,000 tested, 1.1% active; in the data active = inhibition above about 15%; inconclusive = no clear call, values can overlap the other calls
PglD DTNB: C. jejuni PglD acetyltransferase inhibitors, primary screen, biochemical, DTNB colorimetric, single point; UDP-N-acetylbacillosamine N-acetyltransferase PglD (Campylobacter jejuni); inhibition, % at 12.5 µM; purified PglD enzyme, DTNB colorimetric CoA detection; 360,000 tested, 0.098% active; in the data active = inhibition above about 16%, passing the limit was not always enough; inconclusive = no clear call, values can overlap the other calls
Numbers without * were called inactive; ? = inconclusive; . = not tested or not shown; ! = a repeat was not active. In the library only some 2.5% were active in any assay of this set; here they are far more common.

SMILES	E-sel inducer	DENV2 CPE	ERAP1 inh	SIRT5 inh	PglD DTNB
COc1ccc(NC(=O)N(C)C[C@H]2Oc3ccc(NC(=O)C4CC4)cc3CC(=O)N([C@H](C)CO)C[C@H]2C)cc1	0	-4	.	-5.8*	2
Cc1cc(C)cc(C(=O)N(C)C2CCCN(Cc3ccccc3F)C2)c1 (stereo unspecified)	.	12	2	9	-6
O=C(CCS(=O)(=O)Cc1ccccc1F)NCCc1ccc(Cl)cc1	.	2	3	17*	3
Cc1oc2ccc(O)cc2c1C(=O)c1ccc([N+](=O)[O-])cc1	.	-4	-1	-2	-2
OCCCCC#Cc1c(-c2ccsc2)sc2ccccc12	0	-5	-1	.	-2
CC1OC(CCc2cccc(Cl)c2)Cc2[nH]c(=S)[nH]c(=O)c21 (stereo unspecified)	1	40*	3	.	.
O=C(Nc1ccccc1Cl)c1cc(C2CCCN(C(=O)CCc3ccccc3)C2)on1 (stereo unspecified)	0	-9	-9	-1	5
O=C(C1CCCC1)N1C[C@@H]2[C@H](c3ccccc31)[C@H](CO)N2C(=O)Cc1ccccn1	0	0	-2	0	16
Cc1ccc(S(=O)(=O)N[C@H]2CC[C@@H](CCn3cc(C(C)C)nn3)O[C@H]2CO)cc1	-1	-13	3	25*	-1
Cc1ccc(N(CC(=O)Nc2ccccc2-c2ccccc2)S(=O)(=O)c2ccccc2)cc1	.	.	.	.	-9
CC(C)C[C@@H]1NC(=O)[C@H]2C[C@@H](C(=O)NCCCCCNC(=O)CS)[C@@H](c3cccc(OCCO)c3)N2C1=O	.	21*	0	-3	0
O=c1cc(O)c2ccccc2n1Cc1ccccc1Cl	2	.	-3	-4	-1
N#Cc1ccccc1NC(=O)CN1CCOCC1	0	-6	-2	-2	1
COc1ccc(NC(=O)N(C)C[C@@H]2Oc3ccc(NC(=O)Nc4c(C)noc4C)cc3C(=O)N([C@H](C)CO)C[C@H]2C)cc1	-1	2	.	.	-2
Cc1cc(C)c(C(=O)N(C)C2CCCN(Cc3ccccc3F)C2)o1 (stereo unspecified)	-1	37*	1	0	6
O=C(CNC(=O)c1cccs1)NCC(=O)OCc1c(Cl)cccc1Cl	.	-1	-4	-6	3
O=C(NNC(=O)c1ccccc1F)c1ccco1	1	-1	1	1	-1
C[C@@H]1CN([C@H](C)CO)C(=O)Cc2cc(NC(=O)Nc3ccc(C(F)(F)F)cc3)ccc2O[C@@H]1CN(C)S(=O)(=O)c1cccs1	9	27*	1	0	-1
COc1ccccc1CCN=C(N)NS(=O)(=O)c1ccc(F)cc1	0	55*	0	-2	0
C[C@H](CO)N1C[C@H](C)[C@@H](CN(C)S(=O)(=O)c2cccs2)OCCCC[C@H](C)Oc2ccc(NC(=O)Nc3ccccc3)cc2C1=O	.	0	1	8	2
O=C(O)C1Nc2c(O)cccc2C2C=CCC12 (stereo unspecified)	.	-2	-4	17*	.
Cc1noc(C)c1S(=O)(=O)N(C)C[C@@H]1OCCCC[C@H](C)Oc2ccc(NC(=O)NC(C)C)cc2C(=O)N([C@H](C)CO)C[C@H]1C	.	86*	2	8	0
COc1ccc(C#Cc2cnc3c(c2)C(=O)N([C@H](C)CO)C[C@H](C)[C@H](CN(C)CC2CCCC2)O3)cc1	1	40*	5	2	2
Cc1noc(C)c1NC(=O)N(C)C[C@@H]1Oc2ccc(NC(=O)C3CCCCC3)cc2CC(=O)N([C@@H](C)CO)C[C@@H]1C	0	31*	1	-6	0
C=CCOc1ccc(/C=C2\SC(=S)N(C(C(=O)O)c3ccccc3)C2=O)cc1 (stereo unspecified)	2	3	34*	8	.
SMILES	E-sel inducer	DENV2 CPE	ERAP1 inh	SIRT5 inh	PglD DTNB
C[C@@H]1CN([C@H](C)CO)C(=O)Cc2cc(NC(=O)Cc3cn(C)c4ccccc34)ccc2O[C@H]1CN(C)Cc1ccc(C(F)(F)F)cc1	152*	33*	1	0	-1
COc1ccc(C(C(=O)NCC2CCCO2)N(C(=O)Cn2nnc3ccccc32)c2ccc(NC(C)=O)cc2)c(OC)c1 (stereo unspecified)	0	2	-2	0	3
Cc1ccccc1/C=C/c1cc[n+](C)cc1	1	0	31*	11	.
NC(=NCCc1c[nH]c2ccccc12)NS(=O)(=O)c1cc(F)ccc1F	0	-5	43*	-4	6
CCc1nc(SCC(=O)OC(C)C)c2ccccc2n1	-1	?	-3	0	.
C[C@@H]1CN([C@@H](C)CO)C(=O)Cc2cc(NS(=O)(=O)c3ccc(F)cc3)ccc2O[C@H]1CN(C)S(=O)(=O)c1ccc(Cl)cc1	34*	-7	.	.	0
O=C(CCCN1C(=O)/C(=C\c2ccco2)SC1=S)Nc1ccc(O)cc1C(=O)O	.	3	24	40*	-6
Cc1ccc(S(=O)(=O)Nc2ccc3c(c2)C(=O)N([C@H](C)CO)C[C@H](C)[C@@H](CN(C)S(=O)(=O)c2ccccc2)OCCCC[C@H](C)O3)cc1	0	1	2	9	0
N#C[C@@H]1[C@@H](c2ccc(C3=CCCCC3)cc2)[C@H](CO)N1C(=O)Cc1ccncc1	1	-4	3	6	-1
COc1ccc(NC(=O)N(C)C[C@@H]2Oc3ccc(NS(=O)(=O)c4c(C)noc4C)cc3C(=O)N([C@H](C)CO)C[C@@H]2C)cc1	-2	90*	-1	0	1
C[C@@H]1CCCCO[C@@H](CN(C)Cc2ccccc2)[C@@H](C)CN([C@H](C)CO)C(=O)c2cc(NC(=O)Nc3cccc4ccccc34)ccc2O1	0	21*!	0	1	-2
CS(=O)(=O)N1CC(=O)N2[C@H](CO)[C@@H](c3ccc(C#CCc4ccccc4)cc3)[C@@H]2C1	0	-1	5	-4	.
COc1ccc(NC(=O)N(C)C[C@H]2OCc3cnnn3CCCC(=O)N([C@@H](C)CO)C[C@H]2C)c(OC)c1	.	26*!	-1	-11	-4
O=C(O)c1occc1CSc1ccccc1	1	-3	-2	-3	1
CC(C)CN1C(=O)C(NC(=O)C2CC2)(C(F)(F)F)C2=C1CC(C)(C)CC2=O (stereo unspecified)	.	-4	-1	36*	-4
Cc1ccccc1N(C(=O)c1ccco1)C(C(=O)NC1CCCC1)c1cccnc1 (stereo unspecified)	0	-1	-2	2	-2
